This passage reports IC50 results from ChEMBL document CHEMBL1139240, “Synthesis, cytotoxic activity, DNA topoisomerase-II inhibition, molecular modeling and structure-activity relationship of 9-anilinothiazolo[5,4-b]quinoline derivatives” (Bioorg Med Chem, 2009).

Molecules are shown by their SMILES.

One assay has as its system HeLa. The assay is described as follows: Cytotoxicity against human HeLa cells after 72 hrs by MTT assay. The assay is classed as functional, cell-based. The procedure, abridged:
(§1)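 Cells seeded at 4.5 to 5.0 × 10^4 cells/mL/well in 24-well plates, exposed to compounds in DMSO for 72 h. MTT in PBS pH 7.2 added, formazan dissolved in DMSO, absorbance read at 540 nm. % growth inhibition = (1 − treated/untreated absorbance) × 100. Three independent experiments in quadruplicate.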

The subject of the next assay is SW480. Put plainly: Cytotoxicity against human SW480 cells after 72 hrs by MTT assay. The assay is classed as functional, cell-based. The note with it: SW480, 72 h. The procedure, abridged:
as §1

The test system of a further assay is SW-620. The assay is described as follows: Cytotoxicity against human SW620 cells after 72 hrs by MTT assay. Type of assay: functional, cell-based. The note with it: SW-620, 72 h. In outline: as §1
The subject of another assay is K562. The assay is described as follows: Cytotoxicity against human K562 cells after 72 hrs by MTT assay. The assay is classed as functional, cell-based. The note with it: K562, 72 h. The procedure, abridged:
as §1

The target of assay [1] is DNA topoisomerase 2-alpha (Homo sapiens, UniProt P11388). The assay is described as follows: Inhibition of human DNA topoisomerase 2-mediated Crithidia fasciculata kDNA decatenation using ethidium bromide staining by agarose gel electrophoresis. The procedure, abridged: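 Crithidia fasciculata kDNA (5 µg/mL) with 4 units human Topo II in 30 mM Tris–HCl pH 7.6, 60 mM NaCl, 8 mM MgCl2, 15 mM 2-mercaptoethanol, 3 mM ATP, 8% DMSO, 30 min at 37 °C. Proteinase K follows, then chloroform/isoamyl extraction and agarose gel with ethidium bromide. Decatenated plus linear DNA quantified densitometrically as % of total. Screened at 160 µM, IC50 from 1–160 µM curves.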
Chain of DNA topoisomerase 2-alpha (P11388 whole entry): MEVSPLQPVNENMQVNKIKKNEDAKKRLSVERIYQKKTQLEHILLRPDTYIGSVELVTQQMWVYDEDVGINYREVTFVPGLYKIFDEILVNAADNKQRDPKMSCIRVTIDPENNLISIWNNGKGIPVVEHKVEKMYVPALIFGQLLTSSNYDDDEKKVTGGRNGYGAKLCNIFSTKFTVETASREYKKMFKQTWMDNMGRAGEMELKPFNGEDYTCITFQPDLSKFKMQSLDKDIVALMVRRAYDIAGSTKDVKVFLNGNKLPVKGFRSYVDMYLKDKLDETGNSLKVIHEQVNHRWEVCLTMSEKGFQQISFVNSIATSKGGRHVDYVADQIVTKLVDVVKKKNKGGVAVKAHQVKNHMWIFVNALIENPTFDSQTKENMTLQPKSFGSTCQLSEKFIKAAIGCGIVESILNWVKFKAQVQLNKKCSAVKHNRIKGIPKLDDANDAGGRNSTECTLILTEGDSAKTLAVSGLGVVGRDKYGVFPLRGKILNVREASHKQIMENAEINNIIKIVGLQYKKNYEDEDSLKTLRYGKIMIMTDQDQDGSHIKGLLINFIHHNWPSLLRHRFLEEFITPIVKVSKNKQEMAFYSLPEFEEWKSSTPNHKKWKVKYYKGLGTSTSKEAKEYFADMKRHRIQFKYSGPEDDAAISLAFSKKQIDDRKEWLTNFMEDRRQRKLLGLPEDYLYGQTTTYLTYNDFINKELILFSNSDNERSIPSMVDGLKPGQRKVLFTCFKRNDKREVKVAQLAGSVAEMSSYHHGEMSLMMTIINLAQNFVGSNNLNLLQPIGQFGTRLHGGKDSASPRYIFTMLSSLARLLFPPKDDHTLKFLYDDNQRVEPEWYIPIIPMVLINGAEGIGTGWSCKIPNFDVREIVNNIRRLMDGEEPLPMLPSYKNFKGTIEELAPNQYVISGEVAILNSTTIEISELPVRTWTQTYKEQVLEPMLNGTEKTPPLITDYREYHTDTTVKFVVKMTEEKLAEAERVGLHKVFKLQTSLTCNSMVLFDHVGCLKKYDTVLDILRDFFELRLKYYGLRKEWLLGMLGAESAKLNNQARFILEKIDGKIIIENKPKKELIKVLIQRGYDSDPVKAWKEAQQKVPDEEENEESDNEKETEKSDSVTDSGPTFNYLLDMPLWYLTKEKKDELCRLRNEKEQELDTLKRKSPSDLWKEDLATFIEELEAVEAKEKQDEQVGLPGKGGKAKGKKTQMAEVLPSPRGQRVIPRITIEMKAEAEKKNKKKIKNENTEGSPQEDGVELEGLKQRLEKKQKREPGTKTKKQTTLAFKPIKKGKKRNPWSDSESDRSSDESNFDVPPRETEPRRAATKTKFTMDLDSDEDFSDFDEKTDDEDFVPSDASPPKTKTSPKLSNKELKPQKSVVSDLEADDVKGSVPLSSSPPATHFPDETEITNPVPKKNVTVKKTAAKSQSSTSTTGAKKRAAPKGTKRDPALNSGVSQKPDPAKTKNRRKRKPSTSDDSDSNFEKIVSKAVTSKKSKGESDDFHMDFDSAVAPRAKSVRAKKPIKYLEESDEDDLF

For `CCN(CC)CCCNc1nc2c(Nc3cccc(C#N)c3)c3ccccc3nc2s1`, the concentration for half-maximal inhibition (IC50) with HeLa came to 19.2 µM; in the assay with SW480, 11.5 µM; in the assay on SW-620, 19.7 µM; with K562, 12.9 µM.
For `c1ccc(Nc2c3ccccc3nc3sc(N4CCCCC4)nc23)cc1` the same measures were greater than 80 µM, greater than 80 µM, greater than 80 µM and greater than 80 µM.
As to `CCN(CC)CCCNc1nc2c(Nc3ccccc3)c3ccccc3nc2s1`, the IC50 in the assay on HeLa was 6.27 µM; in the assay with SW480 it was 6.9 µM; in the assay with SW-620 it was 16.6 µM; in the assay with K562 it was 7.52 µM.
As to `CCN(CC)CCNc1nc2c(Nc3ccccc3)c3ccccc3nc2s1`, the IC50 with HeLa was 16 µM; in the assay on SW480 it was 37.7 µM; with SW-620 it was 21.6 µM; with K562, 16.8 µM; in assay [1], 169 µM.
For `COc1cccc(Nc2c3cc(F)ccc3nc3sc(SC)nc23)c1`, the figures for the IC50 with HeLa, in the assay on SW480 and with SW-620 were 15.8 µM, 13.7 µM and 12.2 µM, respectively.
In the case of `CSc1nc2c(Nc3cccc(Cl)c3)c3ccccc3nc2s1`, the half-maximal inhibitory concentration (IC50) in the assay on HeLa is 69.4 µM; in the assay on SW480, greater than 80 µM; in the assay with SW-620 it was greater than 80 µM; in the assay with K562, 80.3 µM; in assay [1] it was 21.2 µM.
Consider `CN1CCN(c2nc3c(Cl)c4ccccc4nc3s2)CC1`, for which the half-maximal inhibitory concentration (IC50) with HeLa, with SW480, with SW-620 and in the assay with K562 was greater than 80 µM throughout.
As for `Clc1c2ccccc2nc2sc(N3CCOCC3)nc12`, the 50% inhibitory concentration (IC50) in the assay on HeLa, in the assay on SW480, in the assay on SW-620 and in the assay on K562 was greater than 80 µM in each case.
`CSc1nc2c(Nc3ccc(Cl)cc3)c3ccccc3nc2s1`: the 50% inhibitory concentration (IC50) in the assay with HeLa was greater than 80 µM; in the assay with SW480, greater than 80 µM; in the assay on SW-620 it was greater than 80 µM; in the assay with K562, 79.5 µM; in assay [1], 20.5 µM.
As to `CCN(CC)CCNc1nc2c(Nc3cccc(OC)c3)c3ccccc3nc2s1`, the half-inhibitory concentration (IC50) in the assay on HeLa was found to be 19.2 µM; in the assay with SW480, 11.5 µM; with SW-620 it was 20 µM; in the assay with K562, 23.5 µM.
As to `CCN(CC)CCCNc1nc2c(Nc3cccc(Cl)c3)c3ccccc3nc2s1`, the IC50 amounted to 7.46 µM with HeLa; 7.91 µM in the assay with SW480; 10.2 µM in the assay with SW-620; 9.84 µM with K562; 40.9 µM in assay [1].
As to `COc1ccc(Nc2c3cc(F)ccc3nc3sc(SC)nc23)cc1`, the IC50 in the assay with HeLa was greater than 80 µM; in the assay on SW480, greater than 80 µM; with SW-620, greater than 80 µM; with K562 it was 54.9 µM.
As to `CSc1nc2c(Nc3cc(N)cc(CO)c3)c3ccccc3nc2s1`, the IC50 with HeLa is greater than 80 µM; in the assay on SW480, greater than 80 µM; with SW-620 it was greater than 80 µM; with K562, greater than 80 µM; in assay [1] it was 18 µM.
For the compound `CSc1nc2c(Nc3cccc(NC(C)=O)c3)c3ccccc3nc2s1`, the half-maximal inhibitory concentration (IC50) was greater than 80 µM in the assay with HeLa; greater than 80 µM in the assay on SW480; greater than 80 µM in the assay with SW-620; greater than 80 µM in the assay on K562; 29.6 µM in assay [1].
Regarding `CCN(CC)CCNc1nc2c(Nc3ccc(Cl)cc3)c3ccccc3nc2s1`, the IC50 amounted to 10.2 µM in the assay on HeLa, 12.6 µM in the assay with SW480, 12.2 µM in the assay on SW-620 and 7.26 µM with K562.
On the same counts, the results for `CSc1nc2c(Nc3ccccc3)c3ccccc3nc2s1` are greater than 80 µM, greater than 80 µM, greater than 80 µM and greater than 80 µM.
In the case of `CNc1cccc(Nc2c3ccccc3nc3sc(SC)nc23)c1`, the half-inhibitory concentration (IC50) with HeLa was 46.2 µM; in the assay on SW480, greater than 80 µM; with SW-620, greater than 80 µM; with K562 it was 46.9 µM; in assay [1], 12.3 µM.
Take `CSc1nc2c(Nc3cccc(/C(C)=N\O)c3)c3ccccc3nc2s1`: the half-inhibitory concentration (IC50) in the assay with HeLa was 34.2 µM; with SW480 it was 37.3 µM; in the assay with SW-620, 39.4 µM; in the assay with K562, 32.8 µM.
As to `CCN(CC)CCNc1nc2c(Nc3cccc(C#N)c3)c3ccccc3nc2s1`, the IC50 turned out to be 13.3 µM in the assay on HeLa, 13.1 µM in the assay on SW480, 14.6 µM with SW-620 and 12.5 µM in the assay with K562.
For `CN1CCN(c2nc3c(Nc4ccccc4)c4ccccc4nc3s2)CC1` the same measures were 60.7 µM, 41.8 µM, greater than 80 µM and 73 µM.
`CSc1nc2c(Nc3cccc(O)c3)c3ccccc3nc2s1`: the IC50 in the assay on HeLa is greater than 80 µM; with SW480, greater than 80 µM; with SW-620, greater than 80 µM; in the assay on K562 it was greater than 80 µM; in assay [1], 64.3 µM.
On to `CSc1nc2c(Nc3cccc(C(C)=O)c3)c3ccccc3nc2s1`, for which the concentration for half-maximal inhibition (IC50) with HeLa, with SW480, with SW-620 and in the assay with K562 was greater than 80 µM throughout.
`COc1cc(NS(C)(=O)=O)ccc1Nc1c2ccccc2nc2ccccc12` [AMSACRINE]: the IC50 in the assay on HeLa came out at 9.5 µM; in the assay on SW480, 27.7 µM; in the assay with SW-620, 16.7 µM; in the assay with K562 it was 19.9 µM; in assay [1], 9.94 µM.
As for `CCN(CC)CCNc1nc2c(Nc3cccc(Cl)c3)c3ccccc3nc2s1`, the half-inhibitory concentration (IC50) in the assay with HeLa was determined as 9.12 µM; with SW480, 14.3 µM; with SW-620, 17.8 µM; in the assay with K562, 12.2 µM.
With `Clc1c2ccccc2nc2sc(N3CCCCC3)nc12`, the half-inhibitory concentration (IC50) in the assay with HeLa, in the assay with SW480, in the assay with SW-620 and with K562 was greater than 80 µM throughout.
Take `CCOC(=O)c1cccc(Nc2c3ccccc3nc3sc(SC)nc23)c1`: the IC50 in the assay on HeLa, in the assay with SW480, in the assay on SW-620 and in the assay on K562 was greater than 80 µM each time.
Take `CSc1nc2c(Nc3ccc(C#N)cc3)c3cc(F)ccc3nc2s1`: the half-inhibitory concentration (IC50) in the assay with HeLa, in the assay on SW480 and with SW-620 was greater than 80 µM in each case.
Consider `CSc1nc2c(Nc3cccc(C(F)(F)F)c3)c3ccccc3nc2s1`, for which the half-inhibitory concentration (IC50) worked out at 43.3 µM in the assay on HeLa; 65.1 µM in the assay with SW480; 62.3 µM with SW-620; 67.1 µM with K562; 15.4 µM in assay [1].
On to `CCN(CC)CCNc1nc2c(Nc3ccc(OC)cc3)c3ccccc3nc2s1`, for which the IC50 was found to be 13.6 µM with HeLa, 12 µM in the assay on SW480, 16.4 µM with SW-620 and 10.9 µM in the assay with K562.
As to `CSc1nc2c(Nc3ccccc3)c3cc(F)ccc3nc2s1`, the concentration for half-maximal inhibition (IC50) in the assay on HeLa, in the assay with SW480, in the assay on SW-620 and in the assay with K562 was greater than 80 µM each time.
For the compound `c1ccc(Nc2c3ccccc3nc3sc(N4CCOCC4)nc23)cc1`, the IC50 in the assay on HeLa, with SW480, in the assay on SW-620 and in the assay on K562 was greater than 80 µM throughout.
Consider `CCN(CC)CCNc1nc2c(Nc3ccc(C#N)cc3)c3ccccc3nc2s1`, for which the half-inhibitory concentration (IC50) is 15.2 µM with HeLa, 14.2 µM in the assay with SW480, 16.5 µM in the assay with SW-620 and 8.36 µM in the assay with K562.
On the same counts, the results for `CCN(CC)CCCNc1nc2c(Nc3ccc(Cl)cc3)c3ccccc3nc2s1` are 8.82 µM, 4.92 µM, 7.48 µM and 3.36 µM.
For `CSc1nc2c(Nc3cccc(C#N)c3)c3cc(F)ccc3nc2s1` the same measures were greater than 80 µM, greater than 80 µM, greater than 80 µM and 55.4 µM.
Consider `CCN(CC)CCCNc1nc2c(Nc3ccc(C#N)cc3)c3ccccc3nc2s1`, for which the IC50 in the assay on HeLa stood at 24.2 µM; with SW480 it was 22.7 µM; in the assay with SW-620, 29.2 µM; in the assay on K562 it was 12.9 µM.
On to `CSc1nc2c(Nc3cccc(N)c3)c3ccccc3nc2s1`, for which the IC50 is greater than 80 µM in the assay on HeLa; greater than 80 µM in the assay on SW480; greater than 80 µM with SW-620; greater than 80 µM with K562; 16.7 µM in assay [1].
